From ChEMBL document CHEMBL4414601 (J Med Chem, 2019)
Converted amounts (≈) assume the structure as drawn.

What was measured:
Plasmodium falciparum [1] = assay: Antiplasmodial activity against […] of Plasmodium falciparum NF54 assessed as reduction in female gametocytes activation preincubated for 48 hrs followed by gametocytes activation and measured after 24 hrs by fluorescence based automated inverted microscopic analysis; type: functional, organism-based
Summary of the method: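 NF54 gametocytes were activated by lowered temperature plus ookinete medium with xanthurenic acid and anti-Pfs25-Cy3 antibody (1/2000 final dilution). Cultures were then kept at 26 °C for 24 h in the dark. Activated females were counted by Cy3 anti-Pfs25 fluorescence, with events gated on size, roundness and fluorescence intensity.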

L929 = assay: Cytotoxicity against mouse L929 cells assessed as reduction in viability by dual luciferase reporter gene assay; type: ADME, cell-based
[2] = Clearance in rat liver microsomes at 0.5 uM measured up to 45 mins in presence of NADPH by HPLC-MS/MS analysis; type: ADME, Microsome
[3] = target: Voltage-gated inwardly rectifying potassium channel KCNH2 (Homo sapiens, UniProt Q12809); assay: Inhibition of human ERG expressed in CHO cells by Q-patch clamp assay
Voltage-gated inwardly rectifying potassium channel KCNH2, sequence (Q12809 whole entry): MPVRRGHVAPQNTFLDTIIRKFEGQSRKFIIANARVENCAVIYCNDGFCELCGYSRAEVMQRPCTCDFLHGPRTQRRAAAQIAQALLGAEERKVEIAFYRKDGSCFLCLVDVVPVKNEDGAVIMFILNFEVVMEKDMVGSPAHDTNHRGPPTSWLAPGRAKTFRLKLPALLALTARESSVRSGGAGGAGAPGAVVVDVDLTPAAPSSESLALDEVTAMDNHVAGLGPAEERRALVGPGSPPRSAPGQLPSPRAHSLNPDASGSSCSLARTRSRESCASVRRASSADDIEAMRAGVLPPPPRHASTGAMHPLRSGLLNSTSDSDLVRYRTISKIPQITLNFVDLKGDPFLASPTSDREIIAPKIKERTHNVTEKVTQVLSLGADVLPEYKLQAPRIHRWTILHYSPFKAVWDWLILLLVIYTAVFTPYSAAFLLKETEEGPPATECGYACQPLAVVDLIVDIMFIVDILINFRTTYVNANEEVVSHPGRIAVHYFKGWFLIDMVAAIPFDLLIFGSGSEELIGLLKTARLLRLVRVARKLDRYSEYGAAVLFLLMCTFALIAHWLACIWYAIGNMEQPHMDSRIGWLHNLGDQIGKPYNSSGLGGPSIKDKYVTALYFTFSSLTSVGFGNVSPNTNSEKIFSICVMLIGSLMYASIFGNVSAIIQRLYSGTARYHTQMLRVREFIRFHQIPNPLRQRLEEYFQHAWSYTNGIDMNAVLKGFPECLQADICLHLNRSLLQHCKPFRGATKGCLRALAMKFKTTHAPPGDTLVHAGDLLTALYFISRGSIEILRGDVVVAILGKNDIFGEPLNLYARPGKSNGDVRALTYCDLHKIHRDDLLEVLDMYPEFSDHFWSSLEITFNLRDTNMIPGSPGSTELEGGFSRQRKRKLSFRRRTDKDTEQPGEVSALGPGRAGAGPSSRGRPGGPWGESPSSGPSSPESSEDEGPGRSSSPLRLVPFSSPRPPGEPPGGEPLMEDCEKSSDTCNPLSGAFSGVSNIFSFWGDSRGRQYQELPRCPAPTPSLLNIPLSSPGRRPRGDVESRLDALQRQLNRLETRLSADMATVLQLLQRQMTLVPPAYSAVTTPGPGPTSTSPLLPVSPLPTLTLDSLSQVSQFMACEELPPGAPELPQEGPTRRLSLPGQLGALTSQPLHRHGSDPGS

[4] = Lipophilicity, LogD of compound by reverse phase HPLC analysis
[5] = Clearance in human liver microsomes at 0.5 uM measured up to 45 mins in presence of NADPH by HPLC-MS/MS analysis; type: ADME, Microsome
[6] = Clearance in mouse liver microsomes at 0.5 uM measured up to 45 mins in presence of NADPH by HPLC-MS/MS analysis; type: ADME, Microsome
[7] = Permeability of compound by PAMPA
[8] = Aqueous solubility of compound; details: buffer
Plasmodium falciparum [9] = assay: Antiplasmodial activity against […] of Plasmodium falciparum NF54 assessed as reduction in male gametocytes activation preincubated for 48 hrs followed by gametocytes activation and measured after 24 hrs by fluorescence based automated inverted microscopic analysis; type: functional, organism-based
Summary of the method: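 Gametocyte activation was triggered by reduced temperature and ookinete medium containing xanthurenic acid. Male exflagellation centres were detected from a 10-frame video, scoring pixel changes caused by flagellar movement shifting surrounding cells.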

Plasmodium falciparum [10] = assay: Antiplasmodial activity against Plasmodium falciparum 3D7A erythrocytic stage assessed as reduction in [3H]hypoxanthine incorporation preincubated for 24 hrs followed by [3H]hypoxanthine addition and measured after 24 hrs by microbeta scintillation counting method; type: functional, organism-based
Summary of the method: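 Nine threefold serial dilutions from 5 μM top concentration. Incubated 24 h at 37 °C under 5% CO2/5% O2/90% N2, then 0.2 μCi [3H]-hypoxanthine per well for another 24 h. Cells harvested on glass fibre filters and counted. Data normalized to compound-free parasitized RBCs; IC50 fitted.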

[11] = target: cGMP-dependent protein kinase (Plasmodium falciparum, UniProt W7JX98); assay: Inhibition of Plasmodium falciparum full length N-terminal His-tagged PKG expressed in Escherichia coli RosettaTM 2(DE3) pLysS cells using FAM-GRTGRRNSI-NH2 as substrate preincubated for 30 mins followed by ATP addition and measured after 30 mins by microfluidic mobility shift assay
cGMP-dependent protein kinase, sequence (W7JX98 whole entry): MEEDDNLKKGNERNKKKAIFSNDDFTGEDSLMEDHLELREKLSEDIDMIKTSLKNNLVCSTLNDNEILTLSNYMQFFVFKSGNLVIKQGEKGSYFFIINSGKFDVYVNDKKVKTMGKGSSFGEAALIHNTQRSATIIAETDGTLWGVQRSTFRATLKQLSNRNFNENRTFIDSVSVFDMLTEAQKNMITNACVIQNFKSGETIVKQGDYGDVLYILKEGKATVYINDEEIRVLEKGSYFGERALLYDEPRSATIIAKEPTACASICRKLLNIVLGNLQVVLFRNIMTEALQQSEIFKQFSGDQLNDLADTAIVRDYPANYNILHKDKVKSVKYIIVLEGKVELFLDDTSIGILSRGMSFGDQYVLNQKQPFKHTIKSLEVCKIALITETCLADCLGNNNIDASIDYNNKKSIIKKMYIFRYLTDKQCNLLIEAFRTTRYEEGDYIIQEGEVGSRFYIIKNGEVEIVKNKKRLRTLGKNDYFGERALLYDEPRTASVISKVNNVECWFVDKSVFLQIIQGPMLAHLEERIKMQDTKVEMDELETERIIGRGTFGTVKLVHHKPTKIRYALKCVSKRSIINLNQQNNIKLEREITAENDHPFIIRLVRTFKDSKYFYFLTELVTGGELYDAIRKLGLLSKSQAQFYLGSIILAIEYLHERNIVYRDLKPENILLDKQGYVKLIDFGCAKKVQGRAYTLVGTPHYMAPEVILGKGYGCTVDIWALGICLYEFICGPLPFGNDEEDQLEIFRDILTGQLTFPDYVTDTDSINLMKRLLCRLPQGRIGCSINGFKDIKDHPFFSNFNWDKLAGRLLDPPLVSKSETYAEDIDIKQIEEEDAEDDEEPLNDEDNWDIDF

Plasmodium falciparum [12] = assay: (§1) Antiplasmodial activity against Plasmodium falciparum 3D7A asexual erythrocytic stage assessed as reduction in [3H]hypoxanthine incorporation preincubated for 48 hrs followed by [3H]hypoxanthine addition and measured after 24 hrs by microbeta scintillation counting method; type: functional, organism-based
Plasmodium falciparum [13] = assay: (§2) Antiplasmodial activity against Plasmodium falciparum 3D7A asexual erythrocytic stage assessed as reduction in [3H]hypoxanthine incorporation preincubated for 72 hrs followed by [3H]hypoxanthine addition and measured after 24 hrs by microbeta scintillation counting method; type: functional, organism-based
Plasmodium falciparum [14] = assay: as §1, with “3D7A harboring with PKG T618Q mutant” for “3D7A”; type: functional, organism-based
Plasmodium falciparum [15] = assay: as §2, with “3D7A harboring with PKG T618Q mutant” for “3D7A”; type: functional, organism-based

| Compound | EC50 (Plasmodium falciparum [1]) | EC50 (L929) | CLH [2] | IC50 [3] | chromatographic logD [4] | CLH [5] | CLH [6] | Papp [7] | solubility [8] | EC50 (Plasmodium falciparum [9]) | EC50 (Plasmodium falciparum [10]) | IC50 [11] | EC50 (Plasmodium falciparum [12]) | EC50 (Plasmodium falciparum [13]) | EC50 (Plasmodium falciparum [14]) | EC50 (Plasmodium falciparum [15]) |
| --- | --- | --- | --- | --- | --- | --- | --- | --- | --- | --- | --- | --- | --- | --- | --- | --- |
| OC(CNc1nccc(-c2sc(C3CCNCC3)nc2-c2ccc(F)cc2)n1)c1ccncc1 (centres undefined) | 10.6 µM | 15.1 µM | 0.77 mL/min/g | 28.2 µM | 1.79 | 5.8 mL/min/g | 2.08 mL/min/g | 1 ×10⁻⁶ cm/s | 225 µM (≈ 107 µg/mL) | 3.67 µM | – | – | – | – | – | – |
| Nc1nc(-c2ccc(F)cc2)c(-c2ccnc(Nc3ccc(N4CCNCC4)cc3)n2)s1 | 0.19 µM | 1.8 µM | 1.98 mL/min/g | 35.5 µM | 2.42 | 0.52 mL/min/g | 1.47 mL/min/g | – | 24.5 µM (≈ 11 µg/mL) | 0.15 µM | 1.75 µM | – | – | – | – | – |
| Fc1ccc(-c2nc(N3CCCC3)sc2-c2ccnc(Nc3ccc(N4CCNCC4)cc3)n2)cc1 | – | 3.8 µM | 0.81 mL/min/g | – | 4.43 | 0.59 mL/min/g | 1.56 mL/min/g | 27 ×10⁻⁶ cm/s | 54 µM (≈ 27.1 µg/mL) | – | 0.77 µM | 0.002 µM | – | – | – | – |
| CN1CCN(c2ccc(Nc3nccc(-c4sc(C5CCNCC5)nc4-c4ccc(F)cc4)n3)cc2)CC1 | 0.3 µM | 3.8 µM | 1.27 mL/min/g | 13.2 µM | 2.79 | 0.53 mL/min/g | 0.96 mL/min/g | 11 ×10⁻⁶ cm/s | 41 µM (≈ 21.7 µg/mL) | 0.26 µM | 0.7 µM | 0.0006 µM | – | – | – | – |
| Fc1ccc(-c2nc(C3CCNCC3)sc2-c2ccnc(Nc3cnccn3)n2)cc1 | – | 3.2 µM | 0.49 mL/min/g | – | 2.32 | 0.4 mL/min/g | 0.72 mL/min/g | 16 ×10⁻⁶ cm/s | 68 µM (≈ 29.5 µg/mL) | – | 0.6 µM | 0.005 µM | 1.36 µM | 0.69 µM | 0.82 µM | 0.88 µM |
